# Test results from ChEMBL document CHEMBL1177647, “Synthesis and characterization of novel phenylindoles as potential probes for imaging of β-amyloid plaques in the brain” (Bioorg Med Chem, 2010).
# Assays:
# [1] = Displacement of [125I]IMPY from amyloid beta42 by gamma counting
# Kidney [2] = assay: Biodistribution in ddY mouse kidney at 0.2 to 0.4 uCi, iv after 60 mins; type: ADME, organism-based; conditions: in vivo, 1 h
# Procedure, shortened: (§1)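 Radiotracer (0.2–0.4 μCi) given as a single tail-vein injection of 100 μL saline containing 10 μL ethanol to normal ddY mice (5 weeks old, 25–30 g). Mice were sacrificed at set times after injection. Organs were excised and weighed, and radioactivity was counted in an automatic gamma counter.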
# Stomach [3] = assay: Biodistribution in ddY mouse stomach at 0.2 to 0.4 uCi, iv after 60 mins measured per gram of organ; type: ADME, organism-based; conditions: in vivo, 1 h; procedure, shortened: as §1
# Heart [4] = assay: Biodistribution in ddY mouse heart at 0.2 to 0.4 uCi, iv after 10 mins; type: ADME, organism-based; conditions: in vivo; procedure, shortened: as §1
# Pancreas [5] = assay: Biodistribution in ddY mouse pancreas at 0.2 to 0.4 uCi, iv after 60 mins; type: ADME, organism-based; conditions: in vivo, 1 h; procedure, shortened: as §1
# Kidney [6] = assay: Biodistribution in ddY mouse kidney at 0.2 to 0.4 uCi, iv after 30 mins; type: ADME, organism-based; conditions: in vivo, 0.5 h; procedure, shortened: as §1
# Blood [7] = assay: Biodistribution in ddY mouse blood at 0.2 to 0.4 uCi, iv after 60 mins; type: ADME, organism-based; conditions: in vivo, 1 h; procedure, shortened: as §1
# Intestine [8] = assay: Biodistribution in ddY mouse intestine at 0.2 to 0.4 uCi, iv after 2 mins; type: ADME, organism-based; conditions: in vivo; procedure, shortened: as §1
# Brain [9] = assay: Biodistribution in ddY mouse brain at 0.2 to 0.4 uCi, iv after 60 mins; type: ADME, organism-based; conditions: in vivo, 1 h; procedure, shortened: as §1
# Spleen [10] = assay: Biodistribution in ddY mouse spleen at 0.2 to 0.4 uCi, iv after 60 mins; type: ADME, organism-based; conditions: in vivo, 1 h; procedure, shortened: as §1
# Blood [11] = assay: Biodistribution in ddY mouse blood at 0.2 to 0.4 uCi, iv after 10 mins; type: ADME, organism-based; conditions: in vivo; procedure, shortened: as §1
# Brain [12] = assay: Biodistribution in ddY mouse brain at 0.2 to 0.4 uCi, iv after 2 mins; type: ADME, organism-based; conditions: in vivo; procedure, shortened: as §1
# Pancreas [13] = assay: Biodistribution in ddY mouse pancreas at 0.2 to 0.4 uCi, iv after 30 mins; type: ADME, organism-based; conditions: in vivo, 0.5 h; procedure, shortened: as §1
# Liver [14] = assay: Biodistribution in ddY mouse liver at 0.2 to 0.4 uCi, iv after 30 mins; type: ADME, organism-based; conditions: in vivo, 0.5 h; procedure, shortened: as §1
# Stomach [15] = assay: Biodistribution in ddY mouse stomach at 0.2 to 0.4 uCi, iv after 10 mins measured per gram of organ; type: ADME, organism-based; conditions: in vivo; procedure, shortened: as §1
# Heart [16] = assay: Biodistribution in ddY mouse heart at 0.2 to 0.4 uCi, iv after 2 mins; type: ADME, organism-based; conditions: in vivo; procedure, shortened: as §1
# Heart [17] = assay: Biodistribution in ddY mouse heart at 0.2 to 0.4 uCi, iv after 30 mins; type: ADME, organism-based; conditions: in vivo, 0.5 h; procedure, shortened: as §1
# Brain [18] = assay: Biodistribution in ddY mouse brain at 0.2 to 0.4 uCi, iv after 30 mins; type: ADME, organism-based; conditions: in vivo, 0.5 h; procedure, shortened: as §1
# Kidney [19] = assay: Biodistribution in ddY mouse kidney at 0.2 to 0.4 uCi, iv after 2 mins; type: ADME, organism-based; conditions: in vivo; procedure, shortened: as §1
# Spleen [20] = assay: Biodistribution in ddY mouse spleen at 0.2 to 0.4 uCi, iv after 10 mins; type: ADME, organism-based; conditions: in vivo; procedure, shortened: as §1
# Pancreas [21] = assay: Biodistribution in ddY mouse pancreas at 0.2 to 0.4 uCi, iv after 2 mins; type: ADME, organism-based; conditions: in vivo; procedure, shortened: as §1
# Liver [22] = assay: Biodistribution in ddY mouse liver at 0.2 to 0.4 uCi, iv after 2 mins; type: ADME, organism-based; conditions: in vivo; procedure, shortened: as §1
# Liver [23] = assay: Biodistribution in ddY mouse liver at 0.2 to 0.4 uCi, iv after 60 mins; type: ADME, organism-based; conditions: in vivo, 1 h; procedure, shortened: as §1
# Pancreas [24] = assay: Biodistribution in ddY mouse pancreas at 0.2 to 0.4 uCi, iv after 10 mins; type: ADME, organism-based; conditions: in vivo; procedure, shortened: as §1
# Intestine [25] = assay: Biodistribution in ddY mouse intestine at 0.2 to 0.4 uCi, iv after 60 mins; type: ADME, organism-based; conditions: in vivo, 1 h; procedure, shortened: as §1
# Intestine [26] = assay: Biodistribution in ddY mouse intestine at 0.2 to 0.4 uCi, iv after 10 mins; type: ADME, organism-based; conditions: in vivo; procedure, shortened: as §1
# Spleen [27] = assay: Biodistribution in ddY mouse spleen at 0.2 to 0.4 uCi, iv after 2 mins; type: ADME, organism-based; conditions: in vivo; procedure, shortened: as §1
# Kidney [28] = assay: Biodistribution in ddY mouse kidney at 0.2 to 0.4 uCi, iv after 10 mins; type: ADME, organism-based; conditions: in vivo; procedure, shortened: as §1
# Stomach [29] = assay: Biodistribution in ddY mouse stomach at 0.2 to 0.4 uCi, iv after 2 mins measured per gram of organ; type: ADME, organism-based; conditions: in vivo; procedure, shortened: as §1
# Heart [30] = assay: Biodistribution in ddY mouse heart at 0.2 to 0.4 uCi, iv after 60 mins; type: ADME, organism-based; conditions: in vivo, 1 h; procedure, shortened: as §1
# Blood [31] = assay: Biodistribution in ddY mouse blood at 0.2 to 0.4 uCi, iv after 30 mins; type: ADME, organism-based; conditions: in vivo, 0.5 h; procedure, shortened: as §1
# Brain [32] = assay: Biodistribution in ddY mouse brain at 0.2 to 0.4 uCi, iv after 10 mins; type: ADME, organism-based; conditions: in vivo; procedure, shortened: as §1
# Stomach [33] = assay: Biodistribution in ddY mouse stomach at 0.2 to 0.4 uCi, iv after 30 mins measured per gram of organ; type: ADME, organism-based; conditions: in vivo, 0.5 h; procedure, shortened: as §1
# Intestine [34] = assay: Biodistribution in ddY mouse intestine at 0.2 to 0.4 uCi, iv after 30 mins; type: ADME, organism-based; conditions: in vivo, 0.5 h; procedure, shortened: as §1
# Spleen [35] = assay: Biodistribution in ddY mouse spleen at 0.2 to 0.4 uCi, iv after 30 mins; type: ADME, organism-based; conditions: in vivo, 0.5 h; procedure, shortened: as §1
# Liver [36] = assay: Biodistribution in ddY mouse liver at 0.2 to 0.4 uCi, iv after 10 mins; type: ADME, organism-based; conditions: in vivo; procedure, shortened: as §1
# Blood [37] = assay: Biodistribution in ddY mouse blood at 0.2 to 0.4 uCi, iv after 2 mins; type: ADME, organism-based; conditions: in vivo; procedure, shortened: as §1
Compound,Drug uptake (Kidney [2]) [% ID/g],Drug uptake (Stomach [3]) [%ID],Drug uptake (Heart [4]) [% ID/g],Drug uptake (Pancreas [5]) [% ID/g],Drug uptake (Kidney [6]) [% ID/g],Drug uptake (Blood [7]) [% ID/g],Drug uptake (Intestine [8]) [% ID/g],Drug uptake (Brain [9]) [% ID/g],Drug uptake (Spleen [10]) [% ID/g],Drug uptake (Blood [11]) [% ID/g],Drug uptake (Brain [12]) [% ID/g],Drug uptake (Pancreas [13]) [% ID/g],Drug uptake (Liver [14]) [% ID/g],Drug uptake (Stomach [15]) [%ID],Drug uptake (Heart [16]) [% ID/g],Drug uptake (Heart [17]) [% ID/g],Drug uptake (Brain [18]) [% ID/g],Drug uptake (Kidney [19]) [% ID/g],Drug uptake (Spleen [20]) [% ID/g],Drug uptake (Pancreas [21]) [% ID/g],also measured
CNc1ccc(-c2cc3cc(I)ccc3[nH]2)cc1,,,,,,,,,,,,,,,,,,,,,Ki [1]: 27 nM
CNc1ccc(-c2cc3cc([125I])ccc3[nH]2)cc1,2.61,1.68,3.59,1.27,3.84,0.8,0.97,0.83,5.89,1.71,1.1,2.12,23.07,1.34,5.68,2.96,1.42,5.53,19.67,2.31,Drug uptake (Liver [22]): 22.85 % ID/g; Drug uptake (Liver [23]): 15.89 % ID/g; Drug uptake (Pancreas [24]): 2.87 % ID/g; Drug uptake (Intestine [25]): 9.48 % ID/g; Drug uptake (Intestine [26]): 3.57 % ID/g; Drug uptake (Spleen [27]): 7.83 % ID/g; Drug uptake (Kidney [28]): 4.31 % ID/g; Drug uptake (Stomach [29]): 0.52 %ID; Drug uptake (Heart [30]): 1.88 % ID/g; Drug uptake (Blood [31]): 1.36 % ID/g; Drug uptake (Brain [32]): 1.68 % ID/g; Drug uptake (Stomach [33]): 2.55 %ID; Drug uptake (Intestine [34]): 8.54 % ID/g; Drug uptake (Spleen [35]): 10.34 % ID/g; Drug uptake (Liver [36]): 26.83 % ID/g; Drug uptake (Blood [37]): 3.77 % ID/g
CN(C)c1ccc(-c2cc3cc([125I])ccc3[nH]2)cc1,4.71,16.26,4.82,2.3,4.58,3.29,1.8,0.71,2.24,4.53,1.19,3.1,3.55,10.65,8.08,1.87,0.96,9.49,3.28,5.21,Drug uptake (Liver [22]): 10.2 % ID/g; Drug uptake (Liver [23]): 3.24 % ID/g; Drug uptake (Pancreas [24]): 4.13 % ID/g; Drug uptake (Intestine [25]): 6.08 % ID/g; Drug uptake (Intestine [26]): 3.09 % ID/g; Drug uptake (Spleen [27]): 4.13 % ID/g; Drug uptake (Kidney [28]): 4.46 % ID/g; Drug uptake (Stomach [29]): 4.03 %ID; Drug uptake (Heart [30]): 1.84 % ID/g; Drug uptake (Blood [31]): 3.68 % ID/g; Drug uptake (Brain [32]): 1.19 % ID/g; Drug uptake (Stomach [33]): 17.77 %ID; Drug uptake (Intestine [34]): 4.52 % ID/g; Drug uptake (Spleen [35]): 2.6 % ID/g; Drug uptake (Liver [36]): 5.14 % ID/g; Drug uptake (Blood [37]): 6.18 % ID/g
